Reference: publication PMC4203403 (Journal of Medicinal Chemistry, 2014)
Where two headings read alike, the source gives them in different places.

Legend:
CB1 receptor [1] = molecular target: T1, CB1 receptor (Homo sapiens, UniProt P21554); assay: ERK1/2 phosphorylation immunoblotting in HEK293 cells expressing CB1; type: cell-based; conditions: for pertussis toxin (PTX) sensitivity of induced ERK1/2 phosphorylation: PTX pretreatment; for pertussis toxin (PTX) sensitivity of induced ERK1/2 phosphorylation / effect of β-arrestin 1 knockdown on induced ERK1/2 phosphorylation: result in words; for effect of β-arrestin 1 knockdown on induced ERK1/2 phosphorylation: siRNA targeting β-arrestin 1; for modulator concentration at which ERK1/2 phosphorylation reached a plateau: in the presence of 0.2 μM CP55,940, 5 min
T1 sequence (P21554 whole entry): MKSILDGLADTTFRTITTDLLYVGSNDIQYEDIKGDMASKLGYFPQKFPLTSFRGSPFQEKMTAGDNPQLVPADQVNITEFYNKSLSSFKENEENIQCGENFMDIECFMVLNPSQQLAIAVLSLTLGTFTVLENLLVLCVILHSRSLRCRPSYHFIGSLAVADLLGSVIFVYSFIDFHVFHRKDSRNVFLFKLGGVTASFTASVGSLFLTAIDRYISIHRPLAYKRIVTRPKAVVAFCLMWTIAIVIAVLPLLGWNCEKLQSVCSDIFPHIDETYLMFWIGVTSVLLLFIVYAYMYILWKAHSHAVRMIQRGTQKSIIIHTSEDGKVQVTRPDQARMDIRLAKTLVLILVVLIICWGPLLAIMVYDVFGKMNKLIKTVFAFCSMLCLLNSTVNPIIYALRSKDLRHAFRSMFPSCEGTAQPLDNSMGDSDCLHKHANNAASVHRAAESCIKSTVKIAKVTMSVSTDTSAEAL

CB1 receptor [2] = molecular target: T1, CB1 receptor; conditions: [3H]CP55,940 as orthosteric ligand; given for comparison; cited from earlier work
CB1 receptor [3] = molecular target: T1, CB1 receptor; assay: Radioligand binding assay with [3H]CP55,940; conditions: for α: binding cooperativity factor: [3H]CP55,940 as orthosteric ligand, ND = no detectable modulation of [3H]CP55,940 binding using up to 32 μM
Procedure, shortened: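 CB1 was transiently expressed in HEK293 cells by calcium phosphate transfection, and membranes were harvested 24 h later. […] Nonspecific binding was measured with 1 μM CP55,940. Read-out was GF/C filtration and scintillation counting. Run in duplicate, ≥3 experiments; KB and α fitted by nonlinear regression.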

CB1 receptor [4] = molecular target: T1, CB1 receptor; assay: CP55,940-induced [35S]GTPγS binding assay, HEK293 cell membranes expressing CB1; type: biochemical; conditions: result in words

Q: With `CCCCCCC(C)(C)c1ccc([C@@H]2C[C@H](O)CC[C@H]2CCCO)c(O)c1` [CP55,940, 2-[(1R,2R,5R)-5-hydroxy-2-(3-hydroxypropyl)cyclohexyl]-5-(2-methyloctan-2-yl)phenol, reference compound] as the compound, how does the “pertussis toxin (PTX) sensitivity of induced ERK1/2 phosphorylation” value (CB1 receptor [1]) read?
A: substantially attenuated by pertussis toxin (PTX)

Q: What about the “effect of β-arrestin 1 knockdown on induced ERK1/2 phosphorylation” value (from here on “effect of β-arrestin 1 knockdown”) (CB1 receptor [1]) of the same compound?
A: not by β-arrestin knockdown

Q: With `CCc1c(C(=O)NCCc2ccc(N3CCCCC3)cc2)[nH]c2ccc(Cl)cc12` [Compound 1, 5-Chloro-3-ethyl-N-(4-(piperidin-1-yl)phenethyl)-1H-indole-2-carboxamide] as the compound, how does the “α: binding cooperativity factor” value (CB1 receptor [2]) read?
A: 6.9

Q: With `CCCCCc1c(C(=O)NCCc2ccc(N3CCCCC3)cc2)[nH]c2ccc(Cl)cc12` [Compound 2, 5-chloro-3-pentyl-N-(4-(piperidin-1-yl)phenethyl)-1H-indole-2-carboxamide, reference compound] as the compound, how does the “modulator concentration at which ERK1/2 phosphorylation reached a plateau” value (from here on “modulator concentration”) (CB1 receptor [1]) read?
A: 10 µM

Q: What about the “effect of β-arrestin 1 knockdown” value (CB1 receptor [1]) of the same compound?
A: substantial inhibition of ERK1/2 phosphorylation

Q: What about the “α: binding cooperativity factor” value (CB1 receptor [2]) of the same compound?
A: 17.6

Q: For `CCc1c(C(=O)NCCc2ccc(N(C)C)cc2)[nH]c2ccc(Cl)cc12` [Compound 4, 5-chloro-N-(4-(dimethylamino)phenethyl)-3-ethyl-1H-indole-2-carboxamide], which “α: binding cooperativity factor” value (CB1 receptor [2]) is on record?
A: 19.7

Q: Which “α: binding cooperativity factor” value (CB1 receptor [2]) does the source give for `CCCCCc1c(C(=O)NCCc2ccc(N(C)C)cc2)[nH]c2ccc(Cl)cc12` [Compound 5, 5-chloro-N-(4-(dimethylamino)phenethyl)-3-pentyl-1H-indole-2-carboxamide] here?
A: 16.5

Q: Which “α: binding cooperativity factor” value (CB1 receptor [3]) does the source give for `CCCc1c(C(=O)NCCc2ccc(N3CCCCC3)cc2)[nH]c2ccc(Cl)cc12` [Compound 12a, 5-Chloro-N-(4-(piperidin-1-yl)phenethyl)-3-propyl-1H-indole-2-carboxamide] here?
A: 26.7

Q: With `CCCc1c(C(=O)NCCc2ccc(N(C)C)cc2)[nH]c2ccc(Cl)cc12` [Compound 12d, 5-Chloro-N-(4-(dimethylamino)phenethyl)-3-propyl-1H-indole-2-carboxamide] as the compound, how does the “α: binding cooperativity factor” value (CB1 receptor [3]) read?
A: 24.5

Q: And the “modulator concentration” value (CB1 receptor [1])?
A: 5 µM

Q: What about the “effect of β-arrestin 1 knockdown” value (CB1 receptor [1]) of the same compound?
A: substantial inhibition of ERK1/2 phosphorylation

Q: And the “effect on CP55,940-induced G-protein coupling activity (GTPγS binding)” value (CB1 receptor [4])?
A: concentration-dependent inhibition of agonist-induced GTPγS binding

Q: Which “α: binding cooperativity factor” value (CB1 receptor [3]) does the source give for `CCCCc1c(C(=O)NCCc2ccc(N(C)C)cc2)[nH]c2ccc(Cl)cc12` [Compound 12e, 3-Butyl-5-chloro-N-(4-(dimethylamino)phenethyl)-1H-indole-2-carboxamide] here?
A: 12.8

Q: Which “α: binding cooperativity factor” value (CB1 receptor [3]) does the source give for `CCCCCCc1c(C(=O)NCCc2ccc(N(C)C)cc2)[nH]c2ccc(Cl)cc12` [Compound 12f, 5-Chloro-N-(4-(dimethylamino)phenethyl)-3-hexyl-1H-indole-2-carboxamide] here?
A: 5.1

Q: And the “pertussis toxin (PTX) sensitivity of induced ERK1/2 phosphorylation” value (CB1 receptor [1])?
A: PTX insensitive

Q: What about the “modulator concentration” value (CB1 receptor [1]) of the same compound?
A: 5 µM

Q: What about the “effect of β-arrestin 1 knockdown” value (CB1 receptor [1]) of the same compound?
A: substantial inhibition of ERK1/2 phosphorylation

Q: And the “effect on CP55,940-induced G-protein coupling activity (GTPγS binding)” value (CB1 receptor [4])?
A: concentration-dependent inhibition of agonist-induced GTPγS binding

Q: For `CCc1c(C(=O)NCCc2ccc(N(C)C)cc2)[nH]c2cc(Cl)ccc12` [Compound 21a, N-(4-(Dimethylamino)phenethyl)-3-ethyl-6-chloro-1H-indole-2-carboxamide], which “α: binding cooperativity factor” value (CB1 receptor [3]) is on record?
A: 16.0

Q: For `CCc1c(C(=O)NCCc2ccc(N(C)C)cc2)[nH]c2cc(F)ccc12` [Compound 21b, N-(4-(Dimethylamino)phenethyl)-3-ethyl-6-fluoro-1H-indole-2-carboxamide], which “α: binding cooperativity factor” value (CB1 receptor [3]) is on record?
A: 22.9

Q: For `CCc1c(C(=O)NCCc2ccc(N(C)C)cc2)[nH]c2cc(OC)ccc12` [Compound 21c, N-(4-(Dimethylamino)phenethyl)-3-ethyl-6-methoxy-1H-indole-2-carboxamide], which “α: binding cooperativity factor” value (CB1 receptor [3]) is on record?
A: 6.2

Q: Which “α: binding cooperativity factor” value (CB1 receptor [3]) does the source give for `CCc1c(C(=O)NCCc2ccc(N(C)C)cc2)[nH]c2ccc(OC)cc12` [Compound 21d, N-(4-(Dimethylamino)phenethyl)-3-ethyl-5-methoxy-1H-indole-2-carboxamide] here?
A: 11.9

Q: Which “allosteric modulation of orthosteric agonist CP55,940 binding” value (CB1 receptor [3]; result in words) does the source give for `CCc1c(C(=O)NCCCc2ccc(N(C)C)cc2)[nH]c2ccc(Cl)cc12` [Compound 26, 5-Chloro-N-(3-(4-(dimethylamino)phenyl)propyl)-3-ethyl-1H-indole-2-carboxamide] here?
A: loss of allosteric modulation
